# Data published in ChEMBL document CHEMBL4715736, “Identification of anticancer agents based on the thieno[2,3-b]pyridine and 1H-pyrazole molecular scaffolds” (2016).
# Assays:
# Format in all cases: functional
# COLO 205 [1] = experiment: Growth inhibition of human COLO 205 cells assessed as cell growth at 100 uM incubated for 48 hrs by sulforhodamine B assay relative to control; details: read-out: Activity
# Summary of the method: (§1)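 NCI Developmental Therapeutics Program NCI60 panel. Compounds that were active in the 10 µM one-dose screen went on to dose–response testing. Growth at each concentration is expressed relative to untreated control (100%). GI50 (concentration giving 50% of maximal inhibition of proliferation) and TGI (concentration giving total growth inhibition) were derived from the curves.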
# SK-MEL-28 = experiment: Growth inhibition of human SK-MEL-28 cells assessed as cell growth at 0.1 uM incubated for 48 hrs by sulforhodamine B assay relative to control; details: read-out: Activity
# SF-539 [2] = experiment: Growth inhibition of human SF-539 cells assessed as cell growth at 0.1 uM incubated for 48 hrs by sulforhodamine B assay relative to control; details: read-out: Activity
# NCI-H322M [3] = experiment: Growth inhibition of human NCI-H322M cells incubated for 48 hrs by sulforhodamine B assay; details: for CC50: read-out: LC50 (the source's name)
# Summary of the method: (§2)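 NCI60 panel at the NCI Developmental Therapeutics Program. Only compounds active in the 10 µM screen went to dose-response testing. GI50, the concentration giving 50% of maximal inhibition of proliferation, and TGI, the concentration giving total growth inhibition, were derived from the dose-response curves.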
# SR = experiment: Growth inhibition of human SR cells incubated for 48 hrs by sulforhodamine B assay
# Summary of the method: (§3)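 NCI DTP 60-line human tumour panel. Dose-response curves were run only for ligands active in the initial 10 µM screen. GI50 (concentration giving 50% of maximal inhibition of proliferation) and TGI (concentration giving total growth inhibition) were derived from these curves.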
# HCC 2998 = experiment: Growth inhibition of human HCC 2998 cells assessed as cell growth at 0.1 uM incubated for 48 hrs by sulforhodamine B assay relative to control; details: read-out: Activity; summary of the method: as §1
# NCI-H460 [4] = experiment: Growth inhibition of human NCI-H460 cells assessed as cell growth at 1 uM incubated for 48 hrs by sulforhodamine B assay relative to control; details: read-out: Activity
# M14 = experiment: Growth inhibition of human M14 cells assessed as cell growth at 100 uM incubated for 48 hrs by sulforhodamine B assay relative to control; details: read-out: Activity
# A549 = experiment: Growth inhibition of human A549/ATCC cells incubated for 48 hrs by sulforhodamine B assay; details: for CC50: read-out: LC50 (the source's name); summary of the method: as §1
# SNB-75 [5] = experiment: Growth inhibition of human SNB-75 cells incubated for 48 hrs by sulforhodamine B assay; summary of the method: as §3
# SNB-19 = experiment: Growth inhibition of human SNB-19 cells assessed as cell growth at 0.01 uM incubated for 48 hrs by sulforhodamine B assay relative to control; details: read-out: Activity
# OVCAR-5 = experiment: Growth inhibition of human OVCAR-5 cells incubated for 48 hrs by sulforhodamine B assay; details: for CC50: read-out: LC50 (the source's name); summary of the method: as §3
# RXF 393 = experiment: Growth inhibition of human RXF 393 cells assessed as cell growth at 0.01 uM incubated for 48 hrs by sulforhodamine B assay relative to control; details: read-out: Activity
# SF-539 [6] = experiment: Growth inhibition of human SF-539 cells assessed as cell growth at 100 uM incubated for 48 hrs by sulforhodamine B assay relative to control; details: read-out: Activity
# HCT-116 = experiment: Growth inhibition of human HCT-116 cells assessed as cell growth at 1 uM incubated for 48 hrs by sulforhodamine B assay relative to control; details: read-out: Activity
# NCI-H226 = experiment: Growth inhibition of human NCI-H226 cells incubated for 48 hrs by sulforhodamine B assay; details: for CC50: read-out: LC50 (the source's name); summary of the method: as §2
# MDA-MB-231 = experiment: Growth inhibition of human MDA-MB-231 cells assessed as cell growth at 1 uM incubated for 48 hrs by sulforhodamine B assay relative to control; details: read-out: Activity
# KM12 = experiment: Growth inhibition of human KM12 cells assessed as cell growth at 0.1 uM incubated for 48 hrs by sulforhodamine B assay relative to control; details: read-out: Activity
# COLO 205 [7] = experiment: Growth inhibition of human COLO 205 cells assessed as cell growth at 0.1 uM incubated for 48 hrs by sulforhodamine B assay relative to control; details: read-out: Activity; summary of the method: as §1
# SNB-75 [8] = experiment: Growth inhibition of human SNB-75 cells assessed as cell growth at 1 uM incubated for 48 hrs by sulforhodamine B assay relative to control; details: read-out: Activity
# OVCAR-3 = experiment: Growth inhibition of human OVCAR-3 cells assessed as cell growth at 0.1 uM incubated for 48 hrs by sulforhodamine B assay relative to control; details: read-out: Activity
# SNB-75 [9] = experiment: Growth inhibition of human SNB-75 cells assessed as cell growth at 0.01 uM incubated for 48 hrs by sulforhodamine B assay relative to control; details: read-out: Activity
# TK-10 = experiment: Growth inhibition of human TK-10 cells incubated for 48 hrs by sulforhodamine B assay; summary of the method: as §3
# SF-295 [10] = experiment: Growth inhibition of human SF-295 cells incubated for 48 hrs by sulforhodamine B assay; summary of the method: as §3
# NCI-H322M [11] = experiment: Growth inhibition of human NCI-H322M cells assessed as cell growth at 1 uM incubated for 48 hrs by sulforhodamine B assay relative to control; details: read-out: Activity
# U-251 = experiment: Growth inhibition of human U-251 cells assessed as cell growth at 1 uM incubated for 48 hrs by sulforhodamine B assay relative to control; details: read-out: Activity
# MDA-MB-435 = experiment: Growth inhibition of human MDA-MB-435 cells assessed as cell growth at 1 uM incubated for 48 hrs by sulforhodamine B assay relative to control; details: read-out: Activity
# 786-0 = experiment: Growth inhibition of human 786-0 cells assessed as cell growth at 1 uM incubated for 48 hrs by sulforhodamine B assay relative to control; details: read-out: Activity; summary of the method: as §1
# DU-145 = experiment: Growth inhibition of human DU-145 cells assessed as cell growth at 100 uM incubated for 48 hrs by sulforhodamine B assay relative to control; details: read-out: Activity; summary of the method: as §1
# UO-31 = experiment: Growth inhibition of human UO-31 cells assessed as cell growth at 0.01 uM incubated for 48 hrs by sulforhodamine B assay relative to control; details: read-out: Activity
# NCI-H460 [12] = experiment: Growth inhibition of human NCI-H460 cells assessed as cell growth at 0.1 uM incubated for 48 hrs by sulforhodamine B assay relative to control; details: read-out: Activity
# SF-295 [13] = experiment: Growth inhibition of human SF-295 cells assessed as cell growth at 0.1 uM incubated for 48 hrs by sulforhodamine B assay relative to control; details: read-out: Activity
# UACC-62 [14] = experiment: Growth inhibition of human UACC-62 cells incubated for 48 hrs by sulforhodamine B assay; summary of the method: as §3
# UACC-62 [15] = experiment: Growth inhibition of human UACC-62 cells assessed as cell growth at 0.1 uM incubated for 48 hrs by sulforhodamine B assay relative to control; details: read-out: Activity
# UACC-62 [16] = experiment: Growth inhibition of human UACC-62 cells assessed as cell growth at 0.01 uM incubated for 48 hrs by sulforhodamine B assay relative to control; details: read-out: Activity
smiles,measurement,setting,value
Cc1ccc(NC(=O)c2sc3nc4c(cc3c2N)C(=O)CCC4)cc1C,growth at 100 µM,COLO 205 [1],-56%
same,growth at 0.1 µM,SK-MEL-28,87%
same,growth at 0.1 µM,SF-539 [2],90%
same,GI50,NCI-H322M [3],0.975 µM
same,TGI,NCI-H322M [3],> 100 µM
same,CC50,NCI-H322M [3],> 100 µM
same,GI50,SR,0.499 µM
same,LC50,SR,> 100 µM
same,TGI,SR,26.8 µM
same,growth at 0.1 µM,HCC 2998,93%
same,growth at 1 µM,NCI-H460 [4],11%
same,growth at 100 µM,M14,4%
same,GI50,A549,0.673 µM
same,TGI,A549,> 100 µM
same,CC50,A549,> 100 µM
same,GI50,SNB-75 [5],0.183 µM
same,LC50,SNB-75 [5],> 100 µM
same,TGI,SNB-75 [5],> 100 µM
same,growth at 0.01 µM,SNB-19,91%
same,GI50,OVCAR-5,2.29 µM
same,TGI,OVCAR-5,> 100 µM
same,CC50,OVCAR-5,> 100 µM
same,growth at 0.01 µM,RXF 393,87%
same,growth at 100 µM,SF-539 [6],7%
same,growth at 1 µM,HCT-116,33%
same,GI50,NCI-H226,22.4 µM
same,TGI,NCI-H226,> 100 µM
same,CC50,NCI-H226,> 100 µM
same,growth at 1 µM,MDA-MB-231,56%
same,growth at 0.1 µM,KM12,96%
same,growth at 0.1 µM,COLO 205 [7],98%
same,growth at 1 µM,SNB-75 [8],-7%
same,growth at 0.1 µM,OVCAR-3,101%
same,growth at 0.01 µM,SNB-75 [9],78%
same,TGI,TK-10,> 100 µM
same,CC50,TK-10; read-out: LC50 (the source's name),> 100 µM
same,GI50,SF-295 [10],0.328 µM
same,LC50 (concentration killing 50% of cells),SF-295 [10],> 100 µM
same,TGI,SF-295 [10],> 100 µM
same,growth at 1 µM,NCI-H322M [11],49%
same,growth at 1 µM,U-251,42%
same,growth at 1 µM,MDA-MB-435,-58%
same,growth at 1 µM,786-0,40%
same,growth at 100 µM,DU-145,14%
same,growth at 0.01 µM,UO-31,81%
same,growth at 0.1 µM,NCI-H460 [12],102%
same,growth at 0.1 µM,SF-295 [13],85%
CCc1cccc(C)c1NC(=O)c1sc2nc3c(cc2c1N)C(=O)CCC3,growth at 100 µM,COLO 205 [1],-31%
same,growth at 0.1 µM,SK-MEL-28,91%
same,growth at 0.1 µM,SF-539 [2],89%
same,TGI,NCI-H322M [3],> 100 µM
same,CC50,NCI-H322M [3],> 100 µM
same,GI50,SR,0.403 µM
same,LC50,SR,> 100 µM
same,TGI,SR,≥ 100 µM
same,growth at 0.1 µM,HCC 2998,100%
same,growth at 1 µM,NCI-H460 [4],9%
same,growth at 100 µM,M14,-17%
same,GI50,A549,0.593 µM
same,TGI,A549,> 100 µM
same,CC50,A549,> 100 µM
same,GI50,SNB-75 [5],0.212 µM
same,LC50,SNB-75 [5],> 100 µM
same,growth at 0.01 µM,SNB-19,96%
same,GI50,OVCAR-5,2.6 µM
same,TGI,OVCAR-5,> 100 µM
same,CC50,OVCAR-5,> 100 µM
same,GI50,UACC-62 [14],0.556 µM
same,LC50,UACC-62 [14],> 100 µM
same,TGI,UACC-62 [14],> 100 µM
same,growth at 0.01 µM,RXF 393,84%
same,growth at 100 µM,SF-539 [6],2%
same,growth at 1 µM,HCT-116,28%
same,GI50,NCI-H226,0.182 µM
same,TGI,NCI-H226,> 100 µM
same,CC50,NCI-H226,> 100 µM
same,growth at 1 µM,MDA-MB-231,51%
same,growth at 0.1 µM,KM12,92%
same,growth at 0.1 µM,COLO 205 [7],102%
same,growth at 1 µM,SNB-75 [8],-2%
same,growth at 0.1 µM,OVCAR-3,104%
same,growth at 0.01 µM,SNB-75 [9],73%
same,GI50,SF-295 [10],0.276 µM
same,LC50 (concentration killing 50% of cells),SF-295 [10],> 100 µM
same,TGI,SF-295 [10],> 100 µM
same,growth at 0.1 µM,UACC-62 [15],88%
same,growth at 1 µM,NCI-H322M [11],42%
same,growth at 1 µM,U-251,37%
same,growth at 1 µM,MDA-MB-435,-50%
same,growth at 1 µM,786-0,36%
same,growth at 100 µM,DU-145,9%
same,growth at 0.01 µM,UO-31,86%
same,growth at 0.01 µM,UACC-62 [16],96%
same,growth at 0.1 µM,NCI-H460 [12],100%
same,growth at 0.1 µM,SF-295 [13],85%
